High-throughput results (PubChem)
Shown are actives, neighbours in structure and some others; about 3.1% of the full set was active somewhere.
Beta apoptosis: blocks beta cell apoptosis | INS-1E cytokine-induced death, ATP luminescence, 48 h; percent of positive-control rescue, neutral wells zero | protection from apoptosis, % (no concentration beside the values) | AID 435005 | 300,000 tested, 0.8% active;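 active = Every replicate reaches about 75%, or at least half do and their mean reaches it too, limit read from the data; inconclusive = At least half of replicates reach the limit but their mean does not; inactive = Under half of replicates reach the limit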;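 note: higher means more ATP so stronger rescue from cytokine killing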
Bfl-1 A1 inh: inhibitors of the anti-apoptotic protein A1, read as caspase activation. 330,000 tested, 0.066% active. caspase activation, % (concentration not given with the values). MEF A1-2A-BIM cells, Caspase-Glo 3/7 luminescence, 3 h; percent of clofoctol response, vehicle zero;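 active = over half of replicate activation scores above 10%, or exactly half above 10 with the replicate mean above 10; inconclusive = replicate mean below 10 yet half the replicates above 10; inactive = over half of replicates below 10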
T cruzi repl: T. cruzi replication inhibition | T. cruzi beta-gal in NIH3T3, luminescence, 90 h | inhibition, % (test concentration not listed) | 300,000 tested, 1.4% active | AID 1885;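 active = mean inhibition across valid replicates above about 55%, limit read from the data; inconclusive = mean below that limit but half or more replicates reach it; inactive = mean below it, under half of replicates reach it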;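 note: signal also drops with host cell toxicity which is not excluded here; higher percent means less beta-gal luminescence so fewer parasites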
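Test system: β-gal T. cruzi (Tulahuen C4) inside NIH/3T3 cells / Quantity: 5,000 cells/well / Measured by: luminescence from GalScreen with 0.05% NP40, read after 60 min / Medium: DMEM plus 2% FBS / Measure: parasite load inhibition, % / Reagent: Tulahuen C4 trypomastigotes, 5000/well / Schedule: co-culture of at least 90 h after 3 h attachment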
H9c2 TAG inh: triacylglycerol accumulation inhibition | H9c2 cells, Nile Red lipid (TAG) fluorescence; cells loaded with 200 µM oleic acid | inhibition, % at 12.5 µM | 230,000 tested, 0.66% active | AID 651582;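 active = pattern-corrected inhibition of lipid staining of at least 50% with the nuclear-stain viability signal not falling by more than 50%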
CSC inhib: blocks cancer stem cells; cancer stem cell-like cells viability, luminescence; inhibition, % at 7.5 µM; 300,000 tested, 1.1% active; in the data active = inhibition above about 75%; inconclusive = no clear call, values can overlap the other calls; tested in HMLE shEcad cells
Calb FLC: affects C. albicans growth with fluconazole | growth inhibition, % (concentration not given with the values) | C. albicans CaCi-2 (fluconazole-resistant clinical isolate) + fluconazole, Alamar Blue growth, 48 h | AID 1979 | 300,000 tested, 0.57% active;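 active = growth inhibition above about 58% in most replicates, limit read from the data, passing the limit was not always enough; inconclusive = exactly half the replicates above a set limit; inactive = most replicates below a set limit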;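 note: all wells also contain fluconazole at 8 µg/ml as a sub-toxic cotreatment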
Each line names hits and unclear results; the compound was inactive in the other large screens.

O=C(CN1C(=O)NC2(CCCCC2)C1=O)N1CCN(S(=O)(=O)c2cccc(F)c2)CC1	none (no result: H9c2 TAG inh)
Cc1nn(-c2ccc(F)cc2)c2nc(N)c(C#N)c(-c3ccc(O)c(O)c3)c12	T cruzi repl 59 (no result: H9c2 TAG inh)
C#CCn1cc(/C=N/Nc2nc3ccccc3[nH]2)c2ccccc21	CSC inhib 91.8 (no result: H9c2 TAG inh)
FC(F)(F)c1cc(-c2ccco2)nc(-n2cnc3ccccc32)n1	none (no result: H9c2 TAG inh)
COc1ccccc1NS(=O)(=O)c1cc([N+](=O)[O-])ccc1N/N=C/c1c(C)[nH]c2ccccc12	none (no result: Beta apoptosis, H9c2 TAG inh)
CCOC(=O)c1ccc(-n2[nH]c(-c3ccccc3)cc2=O)cc1	CSC inhib 79 (no result: H9c2 TAG inh)
CC12CCC(C(=O)N3CCN(C(c4ccccc4)c4ccccc4)CC3)(OC1=O)C2(C)C (stereo unspecified)	T cruzi repl 55.9
Cc1ccc(NC(=O)CSc2nc3ccccc3c(=O)n2CCCN2CCCCC2)cc1Cl	T cruzi repl 56
Cc1cccnc1Sc1c([N+](=O)[O-])ncn1C	none
COc1ccccc1NC(=O)CN(c1ccc(C23CC4CC(CC(C4)C2)C3)cc1)S(C)(=O)=O	Beta apoptosis 100.5 (no result: H9c2 TAG inh)
COc1cc(/C=N/Nc2nc(Nc3ccccc3)nc(N3CCOCC3)n2)ccc1OC(=O)c1ccco1	T cruzi repl 62.3
CCOC(=O)/C(=C\c1cccnc1)C(=O)c1cc(C(C)=O)c(Nc2ccccc2)s1	Beta apoptosis 105.0, Bfl-1 A1 inh 22.3, H9c2 TAG inh 80.1, CSC inhib 97.0
OCCNc1ncnc2c1c(-c1ccccc1)c(-c1ccccc1)n2Cc1ccco1	none
COCC(=O)N(C)C[C@H]1Oc2ncc(Br)cc2C(=O)N([C@@H](C)CO)C[C@H]1C	none (no result: Beta apoptosis, Bfl-1 A1 inh, T cruzi repl, CSC inhib, Calb FLC)
CCCCCCCCNc1ncnc2[nH]ncc12	none (no result: Beta apoptosis, Bfl-1 A1 inh, T cruzi repl, CSC inhib, Calb FLC)
Cc1cc(C)c(S(=O)(=O)N2CCN(c3ccc([N+](=O)[O-])c(-n4nc(C)cc4C)c3)CC2)c(C)c1	T cruzi repl 60.8 (no result: H9c2 TAG inh)
CCOc1cccc(OCCOCCN2CCCC2)c1	none (no result: H9c2 TAG inh)
Cc1ccc(S(=O)(=O)N2CCN(c3nn(C)c(=O)n(C)c3=O)CC2)cc1C	none (no result: T cruzi repl, Calb FLC)
Cc1ccc(CNc2ccc(CNc3ncn[nH]3)cc2)cc1	none (no result: H9c2 TAG inh)
O=C(NC(Nc1ncc(S(=O)(=O)c2ccc([N+](=O)[O-])cc2)s1)(C(F)(F)F)C(F)(F)F)c1ccc(Cl)cc1	Beta apoptosis 113, CSC inhib 89
COc1cc(/C=C/c2ccc3cccc(O)c3n2)cc(Cl)c1OC	CSC inhib 91 (no result: H9c2 TAG inh)
Cc1nc2ccccc2n1-c1nc(-c2ccco2)cc(C(F)(F)F)n1	Beta apoptosis 131.0, CSC inhib 148.5 (no result: H9c2 TAG inh)
N=c1c2c(-c3ccccc3)c(-c3ccccc3)n(Cc3ccco3)c2ncn1CCCn1ccnc1	T cruzi repl 64 (no result: H9c2 TAG inh)
CC(C)CCN1C(=O)c2ccc(C(=O)Nc3cc(C(=O)O)cc(C(=O)O)c3)cc2C1=O	none (no result: Beta apoptosis, CSC inhib)
O=C(N/N=C/c1ccc(O)c(O)c1)c1cccc(S(=O)(=O)N2CCCCC2)c1	none
Cn1c(N=Nc2ccc(N3CCOCC3)cc2)[n+](C)c2ccccc21	H9c2 TAG inh 51.2 (no result: Beta apoptosis, Bfl-1 A1 inh, CSC inhib)
COc1ccc(NC(=O)c2ccccc2NS(=O)(=O)c2ccc(CNC(C)=O)cc2)c(OC)c1	none (no result: H9c2 TAG inh, CSC inhib)
Cc1cc(CNCCN(C)C)c(C)n1-c1cc(S(=O)(=O)N2CCOCC2)ccc1N1CCCC1	none (no result: Beta apoptosis, Bfl-1 A1 inh, T cruzi repl, CSC inhib, Calb FLC)
O=C(CN1CCN(c2cccc(Cl)c2)CC1)Nc1ccc([N+](=O)[O-])cc1C(=O)Nc1ccccc1F	T cruzi repl 65 (no result: H9c2 TAG inh)
C/C(=N\NC(=O)C12CCC(C)(C(=O)O1)C2(C)C)c1ccccc1O (stereo unspecified)	H9c2 TAG inh 52
COc1cccc(C(=O)NNC(=O)c2ccc3ccccc3c2O)c1	Calb FLC 102
CCCCCCn1c(N2CCN(c3cccc(Cl)c3)CC2)nc2c1c(=O)[nH]c(=O)n2C	none
COc1ccc(/C=C/c2nc3ccccc3n2Cc2ccccc2OC)cc1	T cruzi repl 56
CCCCc1ccc(N=N/C(C(=O)Nc2ccccc2OC)=C(/C)O)cc1	none (no result: H9c2 TAG inh)
CCc1cc2cc(C)cc(C)c2nc1SCC(=O)N1CCN(C(=O)c2ccco2)CC1	CSC inhib 116 (no result: T cruzi repl, Calb FLC)
CO/N=C/C(=N\Nc1ccc(OC)cc1)C(=O)c1ccc(F)cc1	none (no result: Beta apoptosis)
Cc1cccc(NS(=O)(=O)c2ccc(C(=O)N3CCC3)cc2)c1C	none
CN(CCNC(=O)c1cn(C)c2ccc(S(=O)(=O)N(C)C)cc2c1=O)CCc1ccccc1	none
CCOc1c2ccccc2nn1CCO	none (no result: T cruzi repl, Calb FLC)
COc1cc2nc3n(c(=O)c2cc1OC)-c1ncccc1C(=O)NC3Cc1ccccc1 (stereo unspecified)	none (no result: Beta apoptosis, Bfl-1 A1 inh, T cruzi repl, CSC inhib, Calb FLC)
O=C(C[n+]1ccccc1)NNc1ccccc1	CSC inhib 114
O=C(CCCc1nc(-c2ccc(Cl)cc2)no1)NC1CCCC1	Beta apoptosis 107
CC1CCC(C(C)C)C(OC(=O)COC(=O)c2cc(O)ccc2N)C1 (stereo unspecified)	T cruzi repl 70.1 (no result: H9c2 TAG inh)
CC(C)CCN1C(=O)c2ccc(C(=O)Nc3ccc(Br)cc3C(=O)O)cc2C1=O	Calb FLC 82 (no result: Beta apoptosis)
CN1CCc2c(sc3c2c(=O)n(-c2ccccc2)c2nnc(SCc4ccc(Cl)cc4)n32)C1	T cruzi repl 61.0
CC(C)C[C@@H](C(=O)NC1CCN(Cc2ccccc2)CC1)N1C(=O)N2CCc3c([nH]c4ccccc34)[C@@]2(C)C1=O	T cruzi repl 65.0 (no result: H9c2 TAG inh)
c1ccc(CN2CCC(CNc3ncnc4ccccc34)C2)cc1 (stereo unspecified)	none (no result: Beta apoptosis, Bfl-1 A1 inh, T cruzi repl, CSC inhib, Calb FLC)
O=C(CSc1nnc(-c2ccccc2F)o1)Nc1ccc(N2CCOCC2)cc1	none (no result: T cruzi repl, CSC inhib, Calb FLC)
Cc1[nH]n(-c2ccccc2)c(=O)c1C=Nc1cnc2ccccc2c1	none (no result: H9c2 TAG inh)
C[C@H](CO)N1C[C@H](C)[C@@H](CN(C)C(=O)NC2CCCCC2)Oc2c(NC(=O)c3ccncc3)cccc2C1=O	none (no result: T cruzi repl, Calb FLC)
C=CC(=O)N1C/C(=C/c2ccc(F)cc2)C(=O)/C(=C\c2ccc(F)cc2)C1	H9c2 TAG inh 78.0 (no result: Beta apoptosis, Bfl-1 A1 inh, T cruzi repl, CSC inhib, Calb FLC)
N#CCC(=O)Nc1ccc(C(=O)OCC(=O)NC2CCCc3ccccc32)cc1 (stereo unspecified)	none (no result: T cruzi repl, Calb FLC)
O=C(Nc1ncc(S(=O)(=O)c2ccc([N+](=O)[O-])cc2)s1)c1cccc2ccccc12	T cruzi repl 58, CSC inhib 112 (no result: H9c2 TAG inh)
CCCOC(=O)C(=O)NNc1ccccc1	CSC inhib inconclusive
CCOC(=O)Cc1csc(NC(=O)CSc2nnc(-c3ccncc3)o2)n1	Calb FLC 106 (no result: H9c2 TAG inh)
CCOC(=O)c1c(NC(=O)/C=C/C(=O)O)sc(C)c1-c1ccc(C(C)(C)C)cc1	Beta apoptosis 79.4, T cruzi repl 56.6, CSC inhib 109.2
Cc1nn(-c2ccccc2)c2c1C(c1ccc(O)c(O)c1)N1C(=N2)C(Nc2ccccc2)=Nc2ccccc21 (stereo unspecified)	CSC inhib 90
CCc1ccc(NC(=O)c2ccc(NC3=NC4CS(=O)(=O)CC4S3)cc2)cc1 (stereo unspecified)	none (no result: H9c2 TAG inh)
Cn1cc(C(=O)NS(=O)(=O)Nc2ccc(Br)cn2)c2ccccc21	none (no result: H9c2 TAG inh)
O=C(Nc1nc(-c2ccccn2)cs1)c1cc(Cl)ccc1[N+](=O)[O-]	Beta apoptosis 93, T cruzi repl 64, CSC inhib 94
O=C(NCC1CCCO1)c1ccc(Cl)c(S(=O)(=O)Nc2ccccc2)c1 (stereo unspecified)	none
CCCCOc1cccc(C2C(C(=O)c3ccc(C)o3)=C(O)C(=O)N2Cc2ccco2)c1 (stereo unspecified)	Calb FLC 79 (no result: T cruzi repl)
